Source: ChEMBL document CHEMBL3112441, “Synthesis, anticonvulsant activity and molecular properties prediction of dialkyl 1-(di(ethoxycarbonyl)methyl)-2,6-dimethyl-4-substituted-1,4-dihydropyridine-3,5-dicarboxylates” (Eur J Med Chem, 2014)

Tests used:
Rattus norvegicus [1] = test: Anticonvulsant activity in Wistar albino rat assessed as protection against maximal electroshock-induced seizures by measuring duration of limb extension at 10 mg/kg, po pretreated for 1 hr followed by maximal electroshock challenge (reference value: 16 +/- 1 secs); type: functional
In short: (§1)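 Adult male Wistar rats (150–250 g), six per group, dosed orally 10 mg/kg as suspension in 0.5% sodium carboxymethylcellulose; vehicle control. After 1 h, maximal electroshock of 150 mA for 0.2 s was given via corneal electrodes. Duration of hind limb extension was recorded, and its abolition or reduction was taken as the anticonvulsant index. Values are mean ± SEM, n = 6, analysed by one-way ANOVA with Dunnett's test.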

Rattus norvegicus [2] = test: Anticonvulsant activity in Wistar albino rat assessed as protection against maximal electroshock-induced electroconvulsive seizures at 10 mg/kg, po pretreated for 1 hr followed by maximal electroshock challenge relative to control; type: functional; in short: as §1
Mus musculus = test: Toxicity in Swiss albino mouse up to 100 mg/kg, po measured over 7 days; type: organism-based; set-up: dose 100 mg/kg, route oral; conditions: in vivo, 168 h
In short: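 Acute oral toxicity followed OECD-425. Swiss albino mice (18–20 g), 5 per group, were dosed orally at different levels and observed for death over seven days.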

Rattus norvegicus [3] = test: Anticonvulsant activity in Wistar albino rat assessed as protection against […] at 10 mg/kg, po pretreated for 1 hr followed by pentylenetetrazole challenge measured over 300 secs relative to control; type: functional
Rattus norvegicus [4] = test: Anticonvulsant activity in Wistar albino rat assessed as protection against subcutaneous pentylenetetrazole-induced seizures by measuring latency period at 10 mg/kg, po pretreated for 1 hr followed by pentylenetetrazole challenge measured over 300 secs (reference value: 72 +/- 2 secs); type: functional
Rattus norvegicus [5] = test: Anticonvulsant activity in Wistar albino rat assessed as protection against maximal electroshock-induced seizures by measuring duration of limb extension at 30 mg/kg, po pretreated for 1 hr followed by maximal electroshock challenge (reference value: 16 +/- 1 secs); type: functional
Rattus norvegicus [6] = test: Anticonvulsant activity in Wistar albino rat assessed as protection against subcutaneous pentylenetetrazole-induced seizures by measuring latency period at 30 mg/kg, po pretreated for 1 hr followed by pentylenetetrazole challenge measured over 300 secs (reference value: 72 +/- 2 secs); type: functional
Rattus norvegicus [7] = test: Anticonvulsant activity in Wistar albino rat assessed as protection against maximal electroshock-induced electroconvulsive seizures at 30 mg/kg, po pretreated for 1 hr followed by maximal electroshock challenge relative to control; type: functional
Rattus norvegicus [8] = test: Anticonvulsant activity in Wistar albino rat assessed as protection against subcutaneous pentylenetetrazole-induced mortality at 30 mg/kg, po pretreated for 1 hr followed by pentylenetetrazole challenge relative to control; type: functional
Rattus norvegicus [9] = test: Anticonvulsant activity in Wistar albino rat assessed as protection against subcutaneous pentylenetetrazole-induced seizures by measuring latency period at 5 mg/kg, ip pretreated for 1 hr followed by pentylenetetrazole challenge measured over 300 secs (reference value: 72 +/- 2 secs); type: functional
Rattus norvegicus [10] = test: Anticonvulsant activity in Wistar albino rat assessed as protection against subcutaneous pentylenetetrazole-induced mortality at 5 mg/kg, ip pretreated for 1 hr followed by pentylenetetrazole challenge measured over 300 secs relative to control; type: functional; conditions: sc

SMILES	Time (Rattus norvegicus [1]) [s]	Activity (Rattus norvegicus [2]) [%]	Activity (Mus musculus)	mortality at 10 mg/kg (Rattus norvegicus [3]) [%]	Time (Rattus norvegicus [4]) [s]	Time (Rattus norvegicus [5]) [s]	Time (Rattus norvegicus [6]) [s]	Activity (Rattus norvegicus [7]) [%]	mortality at 30 mg/kg (Rattus norvegicus [8]) [%]	Time (Rattus norvegicus [9]) [s]	mortality at 5 mg/kg (Rattus norvegicus [10]) [%]
CCOC(=O)C(C(=O)OCC)N1C(C)=C(C(=O)OC)C(c2ccccc2[N+](=O)[O-])C(C(=O)OC)=C1C	10	39.6	Non-toxic	0	295	–	–	–	–	–	–
CCOC(=O)C(C(=O)OCC)N1C(C)=C(C(=O)OC)C(/C=C/c2ccc([N+](=O)[O-])cc2)C(C(=O)OC)=C1C	7	52.1	Non-toxic	0	>300	–	–	–	–	–	–
CCOC(=O)C(C(=O)OCC)N1C(C)=C(C(=O)OC)C(c2ccccc2)C(C(=O)OC)=C1C	12	25	Non-toxic	33.3	>300	–	–	–	–	–	–
CCOC(=O)C1=C(C)N(C(C(=O)OCC)C(=O)OCC)C(C)=C(C(=O)OCC)C1CCc1ccccc1	15	8.3	Non-toxic	33.3	246	–	–	–	–	–	–
CCOC(=O)C1=C(C)N(C(C(=O)OCC)C(=O)OCC)C(C)=C(C(=O)OCC)C1Cc1ccccc1	14	10.4	Non-toxic	66.6	265	–	–	–	–	–	–
CCOC(=O)C1=C(C)N(C(C(=O)OCC)C(=O)OCC)C(C)=C(C(=O)OCC)C1c1ccccc1	13	16.6	Non-toxic	0	283	–	–	–	–	–	–
COC(=O)C1=C(C)NC(C)=C(C(=O)OC)C1c1ccccc1[N+](=O)[O-] [NIFEDIPINE]	–	–	–	–	–	7	215	56.8	33.3	–	–
CCOC(=O)C(C(=O)OCC)N1C(C)=C(C(=O)OC)C(CCc2ccccc2)C(C(=O)OC)=C1C	13	20.8	Non-toxic	66.6	>300	–	–	–	–	–	–
O=C1NC(=O)C(c2ccccc2)(c2ccccc2)N1 [PHENYTOIN]	–	–	–	–	–	6	–	62.5	–	–	–
CN1C(=O)CN=C(c2ccccc2)c2cc(Cl)ccc21 [DIAZEPAM]	–	–	–	–	–	–	–	–	–	266	66.6
CCOC(=O)C1=C(C)N(C(C(=O)OCC)C(=O)OCC)C(C)=C(C(=O)OCC)C1c1ccccc1[N+](=O)[O-]	12	22.9	Non-toxic	0	230	–	–	–	–	–	–
CCOC(=O)C(C(=O)OCC)N1C(C)=C(C(=O)OC)CC(C(=O)OC)=C1C	13	14.5	Non-toxic	0	126	–	–	–	–	–	–
CCOC(=O)C1=C(C)N(C(C(=O)OCC)C(=O)OCC)C(C)=C(C(=O)OCC)C1/C=C/c1ccccc1	12	22.9	Non-toxic	0	>300	–	–	–	–	–	–
CCOC(=O)C(C(=O)OCC)N1C(C)=C(C(=O)OC)C(/C=C/c2ccccc2)C(C(=O)OC)=C1C	9	41.6	Non-toxic	100	268	–	–	–	–	–	–
CCOC(=O)C(C(=O)OCC)N1C(C)=C(C(=O)OC)C(Cc2ccccc2)C(C(=O)OC)=C1C	14	14.5	Non-toxic	33.3	285	–	–	–	–	–	–
CCOC(=O)C1=C(C)N(C(C(=O)OCC)C(=O)OCC)C(C)=C(C(=O)OCC)C1/C=C/c1ccc([N+](=O)[O-])cc1	8	50	Non-toxic	0	>300	–	–	–	–	–	–
CCOC(=O)C1=C(C)N(C(C(=O)OCC)C(=O)OCC)C(C)=C(C(=O)OCC)C1	9	41.6	Non-toxic	0	192	–	–	–	–	–	–
